Screens: PubChem BioAssay, several laboratories
WT yeast gro inh – growth inhibition of WT yeast, mitochondrial fusion screen; mitochondrial fusion phenotypic screen, WT strain; AID 1362; inhibition, % at 10 µM; 190,000 tested, 2.1% active; in the data active means inhibition above about 58%; tested in S. cerevisiae
Yeast growth inh – reduces growth of yeast BB579 in restrictive medium | inhibition, % at 10 µM | S. cerevisiae BB579 growth, OD615, 48 h | 140,000 tested, 0.51% active;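 active means inhibition above a set limit, 3 SD over the mean compound inhibition, cut at about 44% in these data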
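Detection: OD615 turbidity measurement; Material: Saccharomyces cerevisiae DeaD strain BB579, replicative lifespan model yeast; Timing: 48 h exposure, 30 °C; Doses: single 10 µM dose; Medium: CSMM-D restrictive synthetic medium containing dextrose (glucose); Controls: amphotericin B at 10 µg/mL as positive control.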
KCC2 mod – modulators of human KCC2 chloride dependent transport. Q9H2X9. KCC2 cells, thallium flux FluoZin-2 fluorescence. B-score of Tl+ flux slope (higher = more flux/activation; lower = inhibition) at 10 µM. 190,000 tested, 2.2% active. AID 1456;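 active means thallium flux slope and its plate-corrected score both differing from the plate sample mean at a set confidence after two filtering rounds, in either direction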;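 further: slope of fluorescence scaled to starting intensity during 10 to 20 s after thallium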
RAM network inh – inhibitors of the yeast RAM network; S. cerevisiae dse1pr::URA3 reporter, 5-FOA growth OD615, 2 d; analog-sensitive cbk1-as2 kinase mutant strain; inhibition, % at 50 µM; 190,000 tested, 1.8% active;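 active means inhibition above a set limit, 3 SD over mean compound inhibition, cut at about 8.4% in these data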;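 further: 0% = DMSO-only wells with no growth and 100% = 10 µM 1-NA-PP1 full growth; inhibition rescues growth on 5-FOA so higher OD means more RAM inhibition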
Yeast lifespan up – yeast lifespan extension; 130,000 tested, 0.68% active; inhibition of the nicotinamide effect, % at 10 µM; S. cerevisiae growth with nicotinamide, OD615; deaD strain in restrictive glucose medium; AID 775;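 active means inhibition above a set limit, placed 3 SD over the median of all compounds, cut at about 26% in these data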;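 further: 0% = nicotinamide-treated wells and 100% = cells grown without nicotinamide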
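System: DeaD-strain S. cerevisiae / Buffer or medium: CSMM-D, restrictive glucose (dextrose) synthetic minimal medium / Probe or stimulus: nicotinamide, 1.5 mM, co-present with compound / Compound: one concentration, 10 µM, DMSO 0.25% / Incubation: 48 h compound exposure at 30 °C, humidified / Technique: optical density (absorbance) at 615 nm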
Active calls of the source: *; i = inactive; . = no result shown. The list is not random: actives were taken first. Their share in the collection is about 5.5%.

SMILES | WT yeast gro inh | Yeast growth inh | KCC2 mod | RAM network inh | Yeast lifespan up
Cc1c(N=Nc2c(-c3ccc([N+](=O)[O-])cc3)[nH]n(C(N)=S)c2=O)cccc1[N+](=O)[O-] | 23 | . | -0.95 | 11* | .
O=C(NC(=S)N1CCN(c2ccc(Cl)cc2[N+](=O)[O-])CC1)c1ccco1 | -5 | -4 | 17* | 1 | 13
COc1ccc2c(c1)-c1nc(/N=C/c3c(O)ccc4ccccc34)sc1CC2 | 15 | -55 | -0.017 | 1 | 30*
S=C1NCN(C2CCCCC2)CN1c1ccccc1 | . | . | 1.89 | . | .
Clc1cccc(-c2cc3nc4c(c(N5CCN(c6cnccn6)CC5)n3n2)CCCC4)c1 | 70* | -31 | -0.43 | 1 | .
Cc1ccc2nc(-c3ccccc3)cc(C(=O)N3CCc4ccccc4C3)c2c1 | 11 | -11 | -0.32 | 4 | -4
O=C(CSc1nnc2scc(-c3ccccc3)n12)NCc1ccc2c(c1)OCO2 | -11 | -38 | . | 9.6* | -5
Oc1cccc(C=NCc2ccccc2)c1O | 16 | 98* | -2.8 | -2 | -19
O=C(c1cnn2c(C(F)F)cc(C3CC3)nc12)N1CCCC1 | -3 | -4 | . | -1 | 107*
COc1ccc(OC)c(S(=O)(=O)Nc2ccc(O)c3ccccc23)c1 | 62* | -24 | -0.77 | 2 | .
Cn1c(CCCOc2ccc(Cl)cc2Cl)nnc1SCC(=O)Nc1cccc(F)c1 | 7 | -23 | -0.051 | 7 | -4
CC(C)OC(=O)CC(=O)CSc1nc2c(c(-c3cccs3)c1C#N)CCC2 | 11 | -29 | -0.31 | 10* | 7
CC1CCN(S(=O)(=O)c2cccc(C(=O)NNC(=O)c3ccco3)c2)CC1 | . | . | 1.7 | . | .
COC(=O)CSc1nc(N)c2c3c(sc2n1)C(c1ccccc1)SC(c1ccccc1)C3 (configuration not stated) | 67* | -20 | 0.31 | 6 | 14
O=c1c2sccc2n(Cc2ccc(F)cc2)c(=O)n1-c1ccc(F)cc1 | -3 | -13 | 0.56 | 10* | -1
Cc1ccc(NC(=S)N(Cc2ccco2)C2CCN(C(C)C)CC2)cc1 | 10 | -51 | 0.01 | 0 | 1
CCn1nc(C)c(CNC(=O)c2cc(COc3ccc(F)cc3Cl)on2)c1C | . | . | -3.53 | . | .
CSc1nc2ccc(S(=O)(=O)N3CCCCC3)cc2s1 | -10 | -29 | . | 5 | 0
COc1ccc2c(c1)c1nnc(SC)nc1n2C | 47 | 90* | 0.93 | 0 | -12
CCN1c2ccccc2-c2nc3ccccc3n2C1c1cccs1 (configuration not stated) | 64* | -35 | -2 | 2 | -4
CCSC1=NSC2=NC(=O)/C(=C\c3coc4ccccc4c3=O)C(=N)N12 | -13 | -16 | i | 4 | 38*
CC(=O)SCC(Cc1ccccc1)C(=O)NCC(=O)OCc1ccccc1 (configuration not stated) | 14 | . | -4.2* | . | .
CC(c1cccs1)N(Cc1ccco1)C(=S)Nc1ccccc1Cl (configuration not stated) | 63* | . | -0.0066 | 4 | .
C=CCC1c2cccc(C(=O)O)c2C(=O)N1c1cccc(OC)c1 (configuration not stated) | -18 | . | -0.22 | 0 | .
COc1ccc(C(=O)NCC(O)COc2ccc(C(C)(C)C)cc2)cc1[N+](=O)[O-] (configuration not stated) | -9 | -38 | 0.011 | 7 | 1
SMILES | WT yeast gro inh | Yeast growth inh | KCC2 mod | RAM network inh | Yeast lifespan up
Cc1ccc(-c2cc(C(F)F)n3ncc(C(=O)N4CCN5CCCC5C4)c3n2)cc1 (configuration not stated) | 66* | -42 | -1.3 | 3 | -26
C=CCSc1nc2sc3c(c2c(=O)n1CC)CCc1ccccc1-3 | 86 | -30 | . | 9.2* | -3
CC1CCCN(S(=O)(=O)c2coc(C(N)=O)c2)C1 (configuration not stated) | 2 | -18 | -0.56 | -1 | -5
CCc1cc2c(NCc3ccco3)ncnc2s1 | 5 | -43 | . | 0 | -23
Cc1ccc(C(=O)Nc2cc(C)c(OCC(=O)N3CCOCC3)c(C)c2)cc1 | . | 4 | . | -1 | -7
COc1ccc(C(N)=O)cc1NC(=O)c1cccc(F)c1 | 65* | -38 | 1.7 | 1 | -10
CC/C(=N\NC(=O)c1csc(C)c1C)c1cccs1 | -7 | -62 | 1.6 | 1 | -10
CCOC(=O)C1CCCN(C(=O)c2cnn3c(C(F)F)cc(-c4ccc(C)cc4)nc23)C1 (configuration not stated) | 14 | -6 | . | 3 | -13
Cn1cccc1/C=C1\SC(=S)N(NC(=O)c2ccccc2Cl)C1=O | 2 | -22 | -3.8 | 8 | 5
C=CCn1c(CCCOc2ccc(Cl)cc2Cl)nnc1SCC(=O)Nc1nccs1 | -15 | -62 | 0.72 | 8.9* | 0
COc1cc(NC(=O)c2ccc([N+](=O)[O-])o2)ccc1NC(=O)c1cccs1 | 95* | . | -0.66 | 6 | .
Cc1ccccc1/C=N\NC(=O)c1ccccc1-n1cccc1 | -18 | . | -0.63 | 3 | .
CC1(C)Cc2ccccc2-c2nnc(SCC(=O)Nc3ccc4c(c3)OCO4)n21 | 4 | 19 | -2.5 | 3 | 81*
C=CCn1c(SC)nc2sc3c(c2c1=O)CCc1ccccc1-3 | 17 | -37 | 0.57 | 9.0* | -5
O=C1C(=C(O)c2ccccc2)C(=O)c2ccccc21 | 7 | -40 | 0.91 | -1 | 42*
O=C1C(=C(c2ccccc2)c2ccccc2)Nc2ccccc21 | 13 | -18 | -1.2 | 0 | 5
COCCNC(=O)C1CC(=O)N(c2ccc(OC)cc2)C1c1ccc(OC)cc1 (configuration not stated) | -9 | . | -0.21 | 2 | .
C=CCn1c(SCC(=O)NC)nc2sc3c(c2c1=O)CCC3 | -4 | -16 | -0.27 | 2 | -11
COCCNC(=O)COC(=O)c1cc(-c2ccc(OC)cc2)nc2ccccc12 | 21 | . | 0.14 | 2 | .
NC(=O)Nc1ccc(C(=O)OCC(=O)Nc2ccc([N+](=O)[O-])cc2C(F)(F)F)cc1 | 0 | -6 | -0.0081 | 2 | -3
c1ccc(-n2c(-c3ccco3)nnc2-c2ccco2)cc1 | -15 | 47* | . | 0 | -9
CCc1ccc(/C=C2/SC(N3CCOCC3)=NC2=O)cc1 | . | . | -1.16 | . | .
CCCCCCCC(=O)NNC(=O)Cc1ccccc1 | -2 | -37 | -0.0081 | 2 | -13
CCC(C)Nc1c([N+](=O)[O-])cc(C)cc1[N+](=O)[O-] (configuration not stated) | 67* | -5 | . | 2 | -1
